Assays:
Canis familiaris [1] = assay: The diuretic activity of compound was measured after oral administration in conscious water loaded dogs at 5 mg/kg after 1 hr; Micro equiv of Na+/kg; assay type: functional, Canis lupus familiaris, Urine
Outline: (§1)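 Male mongrel dogs (20–25 kg) were given 20 mL/kg tap water by gavage about 15 h before drug, with water ad libitum overnight. On the test day they received 4 mL/kg tap water hourly for 7 h, and the bladder was emptied at each interval. Drug was gavaged in the 4 mL/kg water load after the third urine sample, with Tween 80 added when it was poorly soluble. Urinary Na+ was measured by flame photometry as the mean excretory rate (μequiv/kg) per interval per animal. Each dog was its own control, using the hour before dosing.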

Canis familiaris [2] = assay: The diuretic activity of compound was measured after oral administration in conscious water loaded dogs at 5 mg/kg after 6 h; Micro equiv of Na+/kg; assay type: functional, Canis lupus familiaris, Urine; outline: as §1
Mus musculus [3] = assay: The diuretic activity was measured after oral administration in saline loaded mice at 64 mg/kg after 5 hr; assay type: functional, Urine
Outline: (§2)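 Mice were dosed orally with drug in 1% saline at 10 mL/kg, at 4 or 64 mg/kg, alongside a vehicle control. There were 10 mice per group, housed 5 per metabolic cage. Pooled urine was analysed for sodium by flame photometry and expressed as mean mequiv/kg/5 h.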

Canis familiaris [4] = assay: The diuretic activity of compound was measured after oral administration in conscious water loaded dogs at 5 mg/kg after 2 hr; Micro equiv of Na+/kg; assay type: functional, Canis lupus familiaris, Urine; outline: as §1
Mus musculus [5] = assay: The diuretic activity was measured after oral administration in saline loaded mice at 4 mg/kg after 5 hr; assay type: functional, Urine; outline: as §2
Canis familiaris [6] = assay: The diuretic activity of compound was measured after oral administration in conscious water loaded dogs at 5 mg/kg after 4 hr; Micro equiv of Na+/kg; assay type: functional, Canis lupus familiaris, Urine; outline: as §1
Canis familiaris [7] = assay: Diuretic activity was measured after oral administration in conscious water loaded dogs at 5 mg/kg after 1 hr; assay type: functional, Canis lupus familiaris, Urine; outline: as §1
Canis familiaris [8] = assay: The diuretic activity of compound was measured after oral administration in conscious water loaded dogs at 5 mg/kg after 5h; Micro equiv of Na+/kg; assay type: functional, Canis lupus familiaris, Urine; outline: as §1
Canis familiaris [9] = assay: The diuretic activity of compound was measured after oral administration in conscious water loaded dogs at 5 mg/kg after 3 hr; Micro equiv of Na+/kg; assay type: functional, Canis lupus familiaris, Urine; outline: as §1
Mus musculus [10] = assay: The diuretic activity of compound was measured after oral administration in saline loaded mice at 8 mg/kg after 5h; micro equiv of Na+/kg; assay type: functional, Urine
Canis familiaris [11] = assay: Diuretic activity was measured after oral administration in conscious water loaded dogs at 20 mg/kg after 1 hr; assay type: functional, Canis lupus familiaris, Urine; outline: as §1
Mus musculus [12] = assay: The diuretic activity of compound was measured after oral administration in saline loaded mice at 64 mg/kg after 5h.; assay type: functional, Urine; outline: as §2
Mus musculus [13] = assay: The diuretic activity of compound was measured after oral administration in saline loaded mice at 4 mg/kg after 5h.; assay type: functional, Urine; outline: as §2
Canis familiaris [14] = assay: Diuretic activity was measured after oral administration in conscious water loaded dogs at 10 mg/kg after 2 hr

With NS(=O)(=O)c1cc(C(=O)O)c(NCc2ccco2)cc1Cl [FUROSEMIDE] the Oral diuretic activity (Canis familiaris [1]) was 1207 u equiv of [Na+] kg-1, the Oral diuretic activity (Canis familiaris [2]) was 40.4 u equiv of [Na+] kg-1 and the Oral diuretic activity (Mus musculus [3]) was 7.96 m equiv [Na+] 5hr-1kg-1. For the same compound, the Oral diuretic activity (Canis familiaris [4]) was 1311.5 u equiv of [Na+] kg-1, the Oral diuretic activity (Mus musculus [5]) was 1.93 m equiv [Na+] 5hr-1kg-1 and the Oral diuretic activity (Canis familiaris [6]) was 333.9 u equiv of [Na+] kg-1. For the same compound, the Oral diuretic activity (Canis familiaris [7]) was 1311.5 u equiv of [Na+] kg-1 hr-1, the Oral diuretic activity (Canis familiaris [8]) was 144.1 u equiv of [Na+] kg-1 and the Oral diuretic activity (Canis familiaris [9]) was 763.6 u equiv of [Na+] kg-1.
With Cc1c(OCC(=O)O)ccc2c(-c3ccccc3F)noc12 the Oral diuretic activity (Mus musculus [3]) was 7.24 m equiv [Na+] 5hr-1kg-1, the Oral diuretic activity (Mus musculus [10]) was 1.86 m equiv [Na+] 5hr-1kg-1 and the Oral diuretic activity (Canis familiaris [11]) was 478.9 u equiv of [Na+] kg-1 hr-1.
Compound C=C(CC)C(=O)c1ccc(OCC(=O)O)c(Cl)c1Cl [ETHACRYNIC ACID] has an Oral diuretic activity (Canis familiaris [11]) of 703 µequiv [Na+] kg-1 hr-1, an Oral diuretic activity (Mus musculus [12]) of 4.14 m equiv [Na+] 5hr-1kg-1 and an Oral diuretic activity (Mus musculus [13]) of 1.09 m equiv [Na+] 5hr-1kg-1.
With CC1(c2ccccc2)Cc2cc(OCC(=O)O)c(Cl)c(Cl)c2C1=O (stereo unspecified) [INDACRINONE] the Oral diuretic activity (Mus musculus [3]) was 7.6 m equiv [Na+] 5hr-1kg-1, the Oral diuretic activity (Mus musculus [5]) was 2.1 m equiv [Na+] 5hr-1kg-1 and the Oral diuretic activity (Canis familiaris [14]) was 1141.4 u equiv of [Na+] kg-1 hr-1.
O=C(O)COc1ccc2c(-c3cccc[n+]3[O-])noc2c1Cl was tested, and the Oral diuretic activity (Canis familiaris [11]) was 116.6 u equiv of [Na+] kg-1 hr-1, the Oral diuretic activity (Mus musculus [12]) was 1 m equiv [Na+] 5hr-1kg-1 and the Oral diuretic activity (Mus musculus [13]) was 0.5 m equiv [Na+] 5hr-1kg-1.

From ChEMBL document CHEMBL1121929, “[(3-aryl-1,2-benzisoxazol-6-yl)oxy]acetic acids. A new diuretic series” (1982)
